Active and inactive are the calls of the source. No cut-off for these calls is given here.
Columns and labels:
Plasmodium berghei [1] = experiment: Antimalarial activity against Plasmodium berghei infected in mouse assessed as parasitemia level at 3.2 mg/kg/day for 3 days measured on day 6 (reference value: 37%); type: functional
Mus musculus [2] = experiment: Toxicity in Plasmodium berghei-infected mouse assessed as mortality at split dose of 40 mg/kg/day, po for 3 days; type: organism-based; design: route oral; conditions: in vivo, 72 h
[3] = target: T1, Histone deacetylase (Plasmodium falciparum 3D7) (UniProt Q7K6A1); experiment: Inhibition of Plasmodium falciparum 3D7 histone deacetylase infected in human erythrocytes assessed as alteration of histone H3 acetylation after 3.5 hrs by SDS-PAGE; type: cell-based
T1 sequence (whole entry): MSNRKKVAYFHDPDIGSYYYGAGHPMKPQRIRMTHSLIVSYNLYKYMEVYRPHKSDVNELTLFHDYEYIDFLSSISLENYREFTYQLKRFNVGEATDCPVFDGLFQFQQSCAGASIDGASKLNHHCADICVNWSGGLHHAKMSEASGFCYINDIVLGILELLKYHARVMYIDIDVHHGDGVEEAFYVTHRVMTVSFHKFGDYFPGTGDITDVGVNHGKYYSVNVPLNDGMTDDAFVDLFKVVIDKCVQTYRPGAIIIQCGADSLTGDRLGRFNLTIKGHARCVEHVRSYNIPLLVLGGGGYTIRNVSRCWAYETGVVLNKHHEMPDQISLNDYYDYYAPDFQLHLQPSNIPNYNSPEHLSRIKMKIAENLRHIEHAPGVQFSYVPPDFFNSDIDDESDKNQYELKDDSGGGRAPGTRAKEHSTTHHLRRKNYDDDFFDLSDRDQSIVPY
How it was run: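 About 3 × 10^9 erythrocytes infected with late-trophozoite P. falciparum 3D7 were exposed to compound or to DMSO vehicle for 3.5 h at 37°C, and an untreated sample was taken at the start. Histones were extracted, about 6 × 10^8 parasites were loaded per lane on SDS–15% PAGE, and loading was checked by silver stain. Western blots were probed with anti-tetraacetyl-H4 and anti-diacetyl-H3 antisera and detected by ECL.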

Plasmodium berghei [4] = experiment: Antimalarial activity against Plasmodium berghei infected in mouse assessed as parasitemia level at 3.2 mg/kg/day for 3 days measured on day 3 in presence of 4 mg/kg/day chloroquine (reference value: 0.46%); type: functional
[5] = Half life in ICR mouse at 50 mg/kg/day, sc by LC/MS analysis; type: ADME, organism-based; design: route subcutaneous; conditions: in vivo
How it was run: (§1)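 Male ICR mice, 8 weeks old, got one 50 mg/kg dose either orally or subcutaneously, with three groups of six mice per route. One mouse per group was killed at 15, 30 and 60 min and at 3, 6 and 24 h. Plasma was deproteinized with 2 volumes of acetonitrile and analysed by LC-MS/MS on a C18 column against 0–500 ng/ml standards, with parent and acid metabolite measured in the same sample. Each six-mouse group was treated as one "animal" and fitted to a two-compartment model. AUC was taken by the linear trapezoidal rule extrapolated to infinity, and Cmax and Tmax were read per "animal".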

Mus musculus [6] = experiment: Toxicity in Plasmodium berghei-infected mouse assessed as mortality at single dose of 20 mg/kg/day, po for 3 days; type: organism-based; design: route oral; conditions: in vivo, 72 h
Plasmodium falciparum [7] = experiment: Antimicrobial activity against Plasmodium falciparum D6 infected in Aotus lemurinus lemurinus monkey at […] in presence of 4 mg/kg chloroquine; type: functional
Plasmodium berghei [8] = experiment: Antimalarial activity against Plasmodium berghei infected in mouse assessed as effect on cure rate at single dose of 20 mg/kg/day, po for 3 days; type: functional, organism-based
How it was run: (§2)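 Mice were infected ip with 10^6 P. berghei-parasitized erythrocytes. The compound was given in hydroxyethylcellulose-Tween 20 vehicle, 5 mice per group, starting on day 3 post-infection. Regimens were once-daily or split daily oral doses over 3 days, subcutaneous dosing, or dosing over 7 days. Read-outs were posttreatment parasitemia on day 6 as a fraction of controls and the number of mice cured.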

Plasmodium falciparum [9] = experiment: Antimalarial activity against drug-resistant Plasmodium falciparum TM91C235; type: functional, organism-based
Plasmodium berghei [10] = experiment: Antimalarial activity against Plasmodium berghei infected in mouse assessed as parasitemia level at 32 mg/kg/day for 3 days measured on day 3 in presence of 3.6 mg/kg/day chloroquine (reference value: 0.46%); type: functional
How it was run: (§3)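 Mice were infected ip with 10^6 P. berghei-parasitized erythrocytes. The compound was given orally once daily on days 3, 4 and 5 post-infection in hydroxyethylcellulose-Tween 20 vehicle, alone or together with chloroquine, with 5 mice per dose group. Parasitemia (%) was read on days 3 and 6, and cures were counted as animals cured out of 5.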

Plasmodium berghei [11] = experiment: Antimalarial activity against Plasmodium berghei infected in mouse assessed as effect on cure rate at 0.32 mg/kg/day for 3 days; type: functional, organism-based
Plasmodium falciparum [12] = experiment: Antimalarial activity against drug-resistant Plasmodium falciparum TM90C2A; type: functional, organism-based
Plasmodium berghei [13] = experiment: Antimalarial activity against Plasmodium berghei infected in mouse assessed as parasitemia level at 12.8 mg/kg/day for 3 days measured on day 3 in presence of 16 mg/kg/day chloroquine (reference value: 0.46%); type: functional; how it was run: as §3
Plasmodium berghei [14] = experiment: Antimalarial activity against Plasmodium berghei infected in mouse assessed as effect on cure rate at 3.2 mg/kg/day for 3 days; type: functional, organism-based
Plasmodium falciparum [15] = experiment: Antimicrobial activity against Plasmodium falciparum W2 at […] in presence of mefloquine; type: functional
How it was run: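 In vitro fixed-ratio isobologram using a SYBR green I fluorescence assay. […] IC50s were standardized and FIC50 and ΣFIC50 calculated by the Berenbaum method. Reported as the average ΣFIC across dilutions or the average maximum ΣFIC, from at least 2 experiments.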

Mus musculus [16] = experiment: Toxicity in Plasmodium berghei-infected mouse assessed as mortality at single dose of 40 mg/kg/day, po for 3 days; type: organism-based; design: route oral; conditions: in vivo, 72 h
Plasmodium berghei [17] = experiment: Antimalarial activity against Plasmodium berghei infected in mouse assessed as effect on cure rate at split dose of 320 mg/kg/day, po for 3 days; type: functional, organism-based; how it was run: as §2
Plasmodium berghei [18] = experiment: Antimalarial activity against Plasmodium berghei infected in mouse assessed as parasitemia level at split dose of 130 mg/kg/day, po for 7 days measured on day 6 relative to control; type: functional
Plasmodium berghei [19] = experiment: Antimalarial activity against Plasmodium berghei infected in mouse assessed as effect on cure rate at split dose of 640 mg/kg/day, po for 3 days; type: functional, organism-based; how it was run: as §2
Plasmodium berghei [20] = experiment: Antimalarial activity against Plasmodium berghei infected in mouse assessed as effect on cure rate at 320 mg/kg/day for 3 days; type: functional, organism-based; how it was run: as §3
[21] = Selectivity index, ratio of LC50 for mouse RAW264.7 cells to IC50 for Plasmodium falciparum; conditions: raw264.7
Plasmodium berghei [22] = experiment: Antimalarial activity against Plasmodium berghei infected in mouse assessed as effect on cure rate at 0.32 mg/kg/day for 3 days measured on day 6 in presence of 4 mg/kg/day chloroquine; type: functional, organism-based
Plasmodium berghei [23] = experiment: Antimalarial activity against Plasmodium berghei infected in mouse assessed as parasitemia level at 320 mg/kg/day for 3 days measured on day 6 (reference value: 37%); type: functional; how it was run: as §3
Plasmodium berghei [24] = experiment: Antimalarial activity against Plasmodium berghei infected in mouse assessed as effect on cure rate at split dose of 80 mg/kg/day, po for 3 days; type: functional, organism-based; how it was run: as §2
Mus musculus [25] = experiment: Toxicity in Plasmodium berghei-infected mouse assessed as mortality at split dose of 80 mg/kg/day, po for 3 days; type: organism-based; design: route oral; conditions: in vivo, 72 h
[26] = Tmax in ICR mouse at 50 mg/kg/day, sc by LC/MS analysis; type: ADME, organism-based; design: route subcutaneous; conditions: in vivo; how it was run: as §1

In the case of `Nc1cccc(-c2csc(NC(=O)CCCCCCC(=O)NO)n2)c1`, the Activity (Plasmodium berghei [1]) is reported as 40%, the Activity (Mus musculus [2]) is reported as “Non-toxic” and the inhibition [3] is reported as “Dose-dependent effect”. The Activity (Plasmodium berghei [4]) was 0.6%, the half-life [5] was 8.5 h and the Activity (Mus musculus [6]) was “Non-toxic”. For the same compound, the “fractional inhibitory concentration index (FICI)” value (Plasmodium falciparum [7]) was 2.2, the Activity (Plasmodium berghei [8]) was “inactive” and the IC50 (Plasmodium falciparum [9]) was 1.5 nM. For the same compound, the Activity (Plasmodium berghei [10]) was 0.44%, the Activity (Plasmodium berghei [11]) was “inactive” and the IC50 (Plasmodium falciparum [12]) was 0.6 nM. The Activity (Plasmodium berghei [13]) was 0.52%, the Activity (Plasmodium berghei [14]) was “inactive” and the “fractional inhibitory concentration index (FICI)” value (Plasmodium falciparum [15]) was 2.1. For the same compound, the Activity (Mus musculus [16]) was “Non-toxic”, the Activity (Plasmodium berghei [17]) was “inactive” and the “fold change (FC)” value (Plasmodium berghei [18]) was 0.01. For the same compound, the Activity (Plasmodium berghei [19]) was “inactive”, the Activity (Plasmodium berghei [20]) was “inactive” and the selectivity ratio [21] was 1080. The Activity (Plasmodium berghei [22]) was “inactive”, the Activity (Plasmodium berghei [23]) was 0.107% and the Activity (Plasmodium berghei [24]) was “inactive”. For the same compound, the Activity (Mus musculus [25]) was “Non-toxic” and the Tmax [26] was 1.3 h.

Reference: ChEMBL document CHEMBL1629555, “Antimalarial activity of phenylthiazolyl-bearing hydroxamate-based histone deacetylase inhibitors” (Antimicrob Agents Chemother, 2008)
